# This is a sample that favours compounds with a hit; in the whole collection about 2% have one here.
# NS3 helicase inh – HCV NS3 helicase inhibition | NS3 helicase DNA unwinding, Cy5 molecular beacon fluorescence | inhibition, % at 10.9 µM | 290,000 tested, 0.56% active;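 active = inhibition above the mean of all tested compounds plus 3 SD, set per campaign, cut at about 35% in these data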;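 note: 0% = DMSO wells and 100% = thioflavine S control wells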
#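 test system = hepatitis C virus NS3 helicase domain fragment enzyme | reagent = annealed dual-labelled DNA beacon duplex, ATP-started | times = 1 h at 25 °C | detection = Cy5 fluorescence, 0 and 60 min reads | read-out basis = percent inhibition from t60/t0 fluorescence ratio | control set = DMSO and thioflavine S | replication = one well per compound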
# GPR7 antagonist – blocks human GPR7 receptor signaling; P48145; GPR7-expressing cells, fluorescence antagonist assay; inhibition, % at 4.4 µM; 290,000 tested, 1.1% active; AID 1861; in the data active = inhibition above about 16%, passing the limit was not always enough;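 note: cells stimulated with the agonist NPW; 0% = agonist with vehicle and 100% = vehicle without agonist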
# Target sequence (P48145 whole entry, looked up): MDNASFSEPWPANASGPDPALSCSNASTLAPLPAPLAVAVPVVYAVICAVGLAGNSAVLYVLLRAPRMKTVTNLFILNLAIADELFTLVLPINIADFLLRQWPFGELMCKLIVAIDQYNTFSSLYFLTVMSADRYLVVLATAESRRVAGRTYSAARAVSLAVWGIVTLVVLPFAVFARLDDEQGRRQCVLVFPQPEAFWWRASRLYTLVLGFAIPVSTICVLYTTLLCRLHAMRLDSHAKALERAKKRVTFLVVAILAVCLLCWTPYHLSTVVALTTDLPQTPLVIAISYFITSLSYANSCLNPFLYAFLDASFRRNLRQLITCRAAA
# ZTA counter – blocks Epstein-Barr virus ZTA, an EBNA-1 counter-screen | ZTA-DNA binding, fluorescence polarization | inhibition, % at 11 µM | 320,000 tested, 0.15% active | AID 2234; in the data active = inhibition above about 33%
# Target sequence (P03206 whole entry, looked up): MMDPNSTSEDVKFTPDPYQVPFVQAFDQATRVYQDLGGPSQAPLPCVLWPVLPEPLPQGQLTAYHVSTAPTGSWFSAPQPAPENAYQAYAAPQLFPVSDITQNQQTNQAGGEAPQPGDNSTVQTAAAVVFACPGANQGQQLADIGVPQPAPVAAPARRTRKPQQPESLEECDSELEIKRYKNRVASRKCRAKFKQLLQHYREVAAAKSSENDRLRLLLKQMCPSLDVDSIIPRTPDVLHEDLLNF
# FID counter – counter-screen for HCV NS3 helicase inhibitors: DNA intercalator displacement. DNA fluorescent intercalator displacement, fluorescence. 290,000 tested, 0.17% active. inhibition, % at 7.9 µM; in the data active = inhibition above about 37%;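 note: 0% = vehicle and 100% = reference compound; higher means more ethidium bromide displaced from hairpin DNA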
# EBNA-1 inh – blocks EBNA-1 binding to DNA. EBNA-1 DNA binding, fluorescence polarization. 300,000 tested, 0.34% active. AID 1950. inhibition, % at 14.8 µM; in the data active = inhibition above about 28%
# EBNA-1 inh conf – EBNA-1 (EBV) inhibition, confirmation | Recombinant EBNA-1 DBD, Cy5-DNA fluorescence polarization | 830 tested, 35% active | shares compounds with EBNA-1 inh | inhibition, % at 14.8 µM;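 active = mean inhibition across replicates above a set limit taken from the earlier primary screen, cut at about 28% in these data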;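 note: plate controls were EBNA-1 protein with DMSO for no effect and wells lacking EBNA-1 for full effect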
# ZTA counter trip – blocks Epstein-Barr virus ZTA in triplicate, EBNA-1 counter-screen. shares compounds with EBNA-1 inh. Zta-ZRE DNA binding, Cy5 fluorescence polarization. inhibition, % at 11.1 µM. 830 tested, under 10 active. AID 2328;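 active = mean inhibition over triplicates above a set limit taken from the primary EBNA-1 screen, cut at about 37% in these data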;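 note: purified full length Zta protein with Cy5 labeled ZRE DNA probe; 0% = Zta with DMSO and 100% = wells lacking Zta protein; inhibitors lower polarization by freeing the labeled DNA probe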
# The depositor's hits bear a star; . = no result shown.
SMILES,NS3 helicase inh,GPR7 antagonist,ZTA counter,FID counter,EBNA-1 inh,EBNA-1 inh conf,ZTA counter trip
O=c1[nH]c(Nc2ccccc2)cc2ccccc12,2.1,-0.8,32.0,0.1,-12.8,.,.
Cc1cc(NC(=O)CSc2nnc(NC(=O)C3CC(=O)N(c4ccccc4)C3)s2)no1 (stereo unspecified),4.5,-2.1,-23.0,-2.3,83.4*,21.3,6.8
COc1ccccc1NC(=O)Cc1nnc(SCC(=O)NC2=NCCS2)n1C,11.9,-1.0,-23.4,-10.2,-5.5,.,.
CC(=O)NC(=S)Nc1ccc(NC(=S)NC(=O)/C=C/c2ccco2)cc1,12.5,-23.9,1.3,-5.7,42.6*,31.8*,14.8
O=C(c1cccc(S(=O)(=O)N2CCN(c3ccc(F)cc3)CC2)c1)N1CCCC(C(F)(F)F)C1 (stereo unspecified),.,.,-5.2,.,7.5,.,.
COc1ccc(C2N(C(=O)CN3CCCC3)CCCN2S(=O)(=O)c2ccccc2)cc1 (stereo unspecified),-3.4,-1.3,-20.8,7.0,-9.5,.,.
COc1ccc(CNC(=O)Nc2ccc(C)cc2C)cc1,8.9,-12.5,-0.3,0.5,63.2*,28.4*,-1.1
CCCCN(C(=O)c1cc(CC)c(C)s1)c1c(N)n(CC(C)C)c(=O)[nH]c1=O,1.5,-7.7,-16.3,-19.3,66.4*,4.3,-6.2
CC1=CC2=NC(=O)/C(=C\c3cn(C)c4ccccc34)C(=N)N2O1,-2.8,14.1,-9.9,-14.4,39.6*,90.5*,1.8
Cc1ccc(C(=O)Nc2ccccc2N2CCCC2)s1,.,.,-15.2,.,.,.,.
Cc1ccc(NC(=O)CCCN2C(=O)c3cccc4cccc(c34)C2=O)cc1,5.0,-5.9,11.6,-2.5,55.4*,9.2,7.5
CCn1c(=O)c(C(=O)NCc2ccc(OC)c(OC)c2)c(O)c2ccccc21,3.2,-3.3,-1.1,-2.9,30.4*,-2.2,0.6
O=C(CCCCCn1c(=S)[nH]c2cc3c(cc2c1=O)OCO3)N1CCN(Cc2ccccc2)CC1,-6.3,-6.1,-0.8,-17.6,36.6*,69.4*,-3.2
COc1ccc2c(c1)C(c1ccccc1)NC(=O)C2 (stereo unspecified),.,.,-7.2,.,-7.8,.,.
CC(=O)Nc1ccc(S(=O)(=O)Nc2c(NC3CCCCC3)c3ccccc3oc2=O)cc1,5.5,-8.6,-12.2,-34.1,32.3*,-2.7,-0.4
CCOC(=O)N=S(=O)(Oc1ccc([N+](=O)[O-])cc1)c1ccccc1 (stereo unspecified),-5.1,6.5,3.2,-3.5,136.6*,-5.0,-0.7
NC(=O)c1c(-c2ccc(Cl)cc2Cl)csc1NC(=O)Cc1ccccc1,0.1,-5.9,-11.3,-8.9,28.9*,5.6,12.3
Cc1cc(/C=C2\SC(=S)NC2=O)c(C)n1C,23.3,-2.1,-1.7,-2.4,5.5,.,.
Cn1c(SCC(=O)Nc2cccc(F)c2)nc2c(c1=O)SCC2,3.6,-4.8,-2.9,-2.3,-13.9,.,.
O=C(Nc1cc(S(=O)(=O)N2CCCCCC2)ccc1OCC(F)(F)F)c1cnccn1,.,.,-3.9,.,.,.,.
COc1cccc(N2CC(O)=C(c3nc4ccccc4c(=O)[nH]3)C2=N)c1,0.8,5.0,-16.6,-13.4,66.8*,124.5*,0.8
Cc1c(NS(=O)(=O)c2cc(Br)cc3c2N(C(=O)C2CC2)CC3)c(=O)n(-c2ccccc2)n1C,7.5,-9.0,8.4,-9.4,14.4,.,.
O=C(NC(=S)Nc1ccc(S(=O)(=O)N2CCCCCC2)cc1)c1cccs1,-1.4,-2.6,-12.6,0.4,85.0*,65.6*,18.1
O=c1[nH]c(/C=C/c2ccc3c(c2)OCO3)c([N+](=O)[O-])c(=O)[nH]1,-2.9,-13.4,-5.5,-13.6,-9.7,.,.
S=C1NC[C@H](c2ccccc2)N1CCCCC1CCCCC1,.,.,1.7,.,3.3,.,.
SMILES,NS3 helicase inh,GPR7 antagonist,ZTA counter,FID counter,EBNA-1 inh,EBNA-1 inh conf,ZTA counter trip
CCCN1CCN(CCCNC(=O)c2cc3c(=O)oc4ccc(C)cc4c3s2)CC1,-4.7,-6.8,-8.1,31.5,3.6,.,.
COCCn1c(Cc2ccccc2)nnc1SCC(=O)NC(C)C,7.7,9.7,18.6,2.2,87.5*,2.5,3.2
Cc1cc(NC(=O)C2CCCN(S(=O)(=O)c3c(C)noc3C)C2)no1 (stereo unspecified),2.2,1.6,-3.8,-0.6,-0.2,.,.
CC1CCCCC1NC(=O)C1CCC(CNS(=O)(=O)c2ccccc2)CC1 (stereo unspecified),-10.2,-8.4,-2.7,-31.7,30.9*,9.3,6.4
Cc1ccc2occ(/C=N/NC(=O)c3ccc(O)cc3)c(=O)c2c1,8.5,-8.4,.,-6.7,.,.,.
c1ccc2c(c1)nc(NCc1ccc3c(c1)OCO3)n2CCN1CCOCC1,4.7,-5.0,-8.3,-1.8,0.1,.,.
COc1ccc(-c2cc(C(=O)OC(C)C(=O)Nc3c(C)n(C)n(-c4ccccc4)c3=O)c3ccccc3n2)cc1 (stereo unspecified),-8.9,-0.2,-30.7,-2.2,-4.3,.,.
COC(=O)CN1C(=O)S/C(=C/c2ccc(N3CCCCC3)o2)C1=O,32.3,7.8,1.0,-29.3,5.5,.,.
COc1ccc(C(=O)Nc2ccc3c(c2)C(=O)NC3=O)cc1,-4.2,4.7,10.2,-2.6,32.8*,26.1,5.5
COc1ccc(NC(=O)c2ccc(OC(=S)N(C)c3ccc(OC)cc3)cc2)cc1,2.0,-5.7,12.8,0.3,34.0*,18.6,8.1
COc1ccc(S(=O)(=O)N2CCC(C(=O)NCCC(=O)Nc3nccs3)CC2)cc1,0.0,-7.6,6.3,-11.0,-13.9,.,.
O=C(CCn1c(=S)oc2ccccc21)Nc1ccc(F)cc1,2.6,-7.8,6.7,-3.1,47.6*,19.0,1.7
O=C(/C(=C\c1ccccc1)c1nc2ccccc2[nH]1)c1ccc(Cl)cc1,-2.9,-10.8,-2.3,1.5,-2.0,.,.
Cc1ccc(/C=N/NC(=O)c2ccncc2)cc1,13.2,-4.8,-3.7,-5.9,-6.5,.,.
COc1ccc(CN2CCc3ccccc3C2)c(OC)c1,7.2,-10.1,6.7,1.1,-0.8,.,.
CC(C)(C)N(NS(=O)(=O)c1ccc(F)cc1)c1ccccc1,-7.2,-9.4,4.1,-12.6,-10.2,.,.
CC(=O)Nc1ccc(NC(=O)c2cc(=O)c3cc(C)c(C)cc3o2)cc1,1.2,-6.8,0.3,-21.7,72.6*,34.7*,1.9
CCN(CC(=O)NCc1ccc(F)cc1)C(=O)c1cccnc1SC,4.0,-9.3,9.7,-9.7,3.2,.,.
